Data set [1] addresses 72 kDa type IV collagenase (Homo sapiens) (UniProt P08253). Kind of data set: Inhibition of MMP-2 (unknown origin) at 10 to 50 uM incubated for 10 to 15 mins and measured after 2 hrs by fluorescence based assay. An outline of the steps:
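MMP-2/MMP-9 in activation buffer with test agent (final 50 and 10 μM), 10–15 min incubation, then fluorogenic substrate added. Incubated 2 h at 37 °C; fluorescence read at 320/405 nm. Kit MMP inhibitor was the positive control.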

The next data set deals with OVCAR-5. Kind of data set: Antiproliferative activity against human OVCAR5 cells assessed as reduction in cell viability after 48 hrs by CellTiter-Blue assay. In kind it is functional. To be noted: OVCAR-5, 48 h, read-out: LC50 (the source's name). Put shortly: (§1)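 Cells grown in RPMI1640 with 10% FBS at 37 °C, 5% CO₂. 5,000–10,000 cells/well were pre-incubated overnight, and a time-zero CellTiter-Blue read was taken. Six 10-fold dilutions (top final 10 μM) were applied for 48 h, followed by 0.125 mg/mL CellTiter-Blue for 2–4 h. Resorufin fluorescence was read at ex 560/em 590 nm. […] Triplicates.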

The target of the next data set is Histone deacetylase 9 (Homo sapiens, UniProt Q9UKV0). The data set can be described thus: Inhibition of recombinant human C-terminal His-tagged HDAC9 (604 to 1066 residues) expressed in baculovirus infected Sf9 cells using Boc-Lys (trifluoroacetyl)-AMC as substrate preincubated for 1 hr followed by substrate addition and measured after 2 hrs by fluorescence based micro plate reader analysis. Put shortly:
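Recombinant enzyme was preincubated with serially varied inhibitor for 1 h at 30 °C. Boc-Lys(trifluoroacetyl)-AMC was then added to a final 50 μM and incubated 2 h at 30 °C. The reaction was stopped with developer containing trypsin and TSA, and fluorescence (ex 360/em 460 nm) was read 30 min later. Inhibition was taken relative to control wells and fitted to a variable-slope log(inhibitor) curve. Values are the mean of at least three experiments.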

Another data set deals with DU-145. Kind of data set: Antiproliferative activity against human DU145 cells assessed as reduction in cell viability after 48 hrs by CellTiter-Blue assay. The class given is functional. To be noted: DU-145, 48 h, read-out: LC50 (the source's name). An outline of the steps: as §1
Data set [2] has as its system MV4-11. Kind of data set: Induction of pro caspase 3 cleavage in human MV4-11 cells at 200 nM after 24 hrs in presence of 5 nM bortezomib by Western blot analysis. The class given is functional, cell-based. An outline of the steps:
(§2)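 Cells (1,500,000 per well) grown 12 h, then drug-treated as specified. Lysed in RIPA buffer, sonicated, centrifuged, protein normalized by BCA. Run on 4–12% Bis-Tris gels in MES, transferred, probed overnight at 4 °C with primary antibodies at 1/1000. Actin served as reference for LC3-II quantitation.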

Another data set has as its system U-937. Kind of data set: Antiproliferative activity agaisnt p53 null human U937 cells at 10 uM after 48 hrs by CellTiter-blue assay. The class given is functional, cell-based.
The test system of a further data set is RS4-11. Kind of data set: Down regulation of STAT5 expression in human RS4:11 cells harboring wild type p53/FLT3 assessed as cleavage of pro-caspase 3 at 50 to 200 nM after 24 hrs by Western blot analysis. In kind it is functional, cell-based. An outline of the steps: as §2
Data set [3] deals with HL-60. The data set can be described thus: Upregulation of P21WAF1/Cip1 protein expression in p53 null human HL60 cells harboring wild type FLT3 at 50 to 200 nM after 24 hrs by Western blot analysis. The class given is functional, cell-based. Put shortly: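 RS4;11 cells were cultured in RPMI-1640 with 10% FBS and HL-60 cells in IMDM with 20% FBS. Cells were plated at 1,500,000 per well, grown 12 h, then drug-treated. Lysis was in RIPA buffer with sonication and centrifugation, and loading was normalized by BCA. Lysates were run on 4–12% Bis-Tris gels in MES buffer and transferred, and membranes were probed overnight at 4 °C with 1/1000 primary antibodies.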

The test system of data set [4] is HL-60. The data set can be described thus: Induction of apoptosis in p53 null human HL60 cells harboring wild type FLT3 assessed as cleavage of pro-caspase 3 at 50 to 200 nM after 24 hrs by Western blot analysis. The class given is functional, cell-based. An outline of the steps:
as §2

Another data set has as its system SR. The data set can be described thus: Antiproliferative activity against human SR cells assessed as reduction in cell viability after 48 hrs by CellTiter-Blue assay. In kind it is functional. To be noted: read-out: LC50 (the source's name). An outline of the steps: (§3)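 NCI-60 panel lines grown in RPMI1640 with 10% FBS at 37 °C, 5% CO₂. Seeded at 5,000–10,000 cells/well and pre-incubated overnight. Exposed for 48 h to six 10-fold dilutions (top final 10 μM), with a time-zero plate read at dosing. CellTiter-Blue (0.125 mg/mL) for 2–4 h, fluorescence 560/590 nm, triplicate curves.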

Data set [5] concerns MV4-11. Kind of data set: Induction of apoptosis in human MV4-11 cells harboring wild type p53/FLT3-ITD mutant assessed as XIAP degradation at 50 to 200 nM after 24 hrs by Western blot analysis. In kind it is functional, cell-based. Put shortly: as §2
In a further data set the test system is PC-3. The data set can be described thus: Antiproliferative activity against human PC3 cells assessed as reduction in cell viability after 48 hrs by CellTiter-Blue assay. In kind it is functional. To be noted: PC-3, 48 h, read-out: LC50 (the source's name). An outline of the steps: as §1
Data set [6] in a line: Oral bioavailability in CD1 mouse at 20 mg/kg dosed via gavage after 24 hrs by LC-MS/MS analysis. In kind it is ADME, organism-based. To be noted: in vivo. Put shortly: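 Male CD-1 mice (n = 3) were fasted overnight and given compound in PBS with 5% DMSO, 5 mg/kg iv bolus or 20 mg/kg by gavage. Blood was sampled from 5 min to 24 h. Plasma was protein-precipitated with acetonitrile containing internal standard and quantified by LC-MS/MS (MRM). AUC was calculated by the linear trapezoidal method and parameters by non-compartmental analysis.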

The subject of data set [7] is MV4-11. Kind of data set: Inhibition of autophagy in human MV4-11 cells assessed as cell death at 200 nM after 24 hrs in presence of 5 uM of chloroquine by CellTiter-blue dye based spectrophotometric analysis. In kind it is functional. Put shortly:
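MV4-11 cells grown 12 h, then given 200 nM test agent alone or with z-VAD, chloroquine (5 μM) or wortmannin (100 nM) for 24 h. Viability by CellTiter-Blue (0.125 mg/mL, 2–4 h), resorufin fluorescence 560/590 nm, compared with t = 0 wells; n = 3.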

Another data set relates to SW-620. The data set can be described thus: Antiproliferative activity against human SW620 cells assessed as reduction in cell viability after 48 hrs by CellTiter-Blue assay. The class given is functional. To be noted: SW-620, 48 h, read-out: LC50 (the source's name). An outline of the steps: as §3
In another data set the test system is NCI-H460. The data set can be described thus: Antiproliferative activity against human NCI-H460 cells assessed as reduction in cell viability after 48 hrs by CellTiter-Blue assay. In kind it is functional. To be noted: NCI-H460, 48 h, read-out: LC50 (the source's name). An outline of the steps: as §1
The next data set relates to SNB-19. Kind of data set: Antiproliferative activity against human SNB19 cells assessed as reduction in cell viability after 48 hrs by CellTiter-Blue assay. In kind it is functional. To be noted: SNB-19, 48 h, read-out: LC50 (the source's name). An outline of the steps:
as §1

Data set [8] concerns the target Aminopeptidase N (Sus scrofa) (UniProt P15145). Kind of data set: Inhibition of porcine kidney microsomal APN at 10 uM using L-leucine-p-nitroanilide as substrate preincubated for 5 mins followed by substrate addition and measured after 30 mins by microplate reader analysis. The class given is subcellular. To be noted: Sus scrofa domesticus. An outline of the steps:
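Porcine kidney microsomal aminopeptidase (CD13) with test agent (final 50 and 10 μM; bestatin 10 μM as reference), 5 min, then L-leucine-p-nitroanilide added. Incubated 30 min at 37 °C; absorbance read at 405 nm.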

Active and inactive are the calls of the source. The calls are words filed in the database; no cut-off is given here.

72 kDa type IV collagenase (Homo sapiens), sequence (P08253 110-660 limits assumed): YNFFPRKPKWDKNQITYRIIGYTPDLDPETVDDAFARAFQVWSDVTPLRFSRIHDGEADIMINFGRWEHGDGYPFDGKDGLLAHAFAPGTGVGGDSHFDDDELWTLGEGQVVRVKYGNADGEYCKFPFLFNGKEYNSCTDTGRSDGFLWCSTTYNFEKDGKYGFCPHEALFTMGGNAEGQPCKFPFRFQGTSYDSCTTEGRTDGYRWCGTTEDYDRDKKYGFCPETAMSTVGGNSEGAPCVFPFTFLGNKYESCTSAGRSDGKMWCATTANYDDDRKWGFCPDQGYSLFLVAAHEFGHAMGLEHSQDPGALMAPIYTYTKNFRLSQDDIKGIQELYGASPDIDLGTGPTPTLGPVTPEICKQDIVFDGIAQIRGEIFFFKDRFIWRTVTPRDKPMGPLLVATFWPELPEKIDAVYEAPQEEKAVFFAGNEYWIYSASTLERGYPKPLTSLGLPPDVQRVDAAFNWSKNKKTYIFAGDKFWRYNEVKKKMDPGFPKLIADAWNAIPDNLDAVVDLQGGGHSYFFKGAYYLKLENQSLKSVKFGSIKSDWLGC
Aminopeptidase N (Sus scrofa), sequence (P15145 whole entry): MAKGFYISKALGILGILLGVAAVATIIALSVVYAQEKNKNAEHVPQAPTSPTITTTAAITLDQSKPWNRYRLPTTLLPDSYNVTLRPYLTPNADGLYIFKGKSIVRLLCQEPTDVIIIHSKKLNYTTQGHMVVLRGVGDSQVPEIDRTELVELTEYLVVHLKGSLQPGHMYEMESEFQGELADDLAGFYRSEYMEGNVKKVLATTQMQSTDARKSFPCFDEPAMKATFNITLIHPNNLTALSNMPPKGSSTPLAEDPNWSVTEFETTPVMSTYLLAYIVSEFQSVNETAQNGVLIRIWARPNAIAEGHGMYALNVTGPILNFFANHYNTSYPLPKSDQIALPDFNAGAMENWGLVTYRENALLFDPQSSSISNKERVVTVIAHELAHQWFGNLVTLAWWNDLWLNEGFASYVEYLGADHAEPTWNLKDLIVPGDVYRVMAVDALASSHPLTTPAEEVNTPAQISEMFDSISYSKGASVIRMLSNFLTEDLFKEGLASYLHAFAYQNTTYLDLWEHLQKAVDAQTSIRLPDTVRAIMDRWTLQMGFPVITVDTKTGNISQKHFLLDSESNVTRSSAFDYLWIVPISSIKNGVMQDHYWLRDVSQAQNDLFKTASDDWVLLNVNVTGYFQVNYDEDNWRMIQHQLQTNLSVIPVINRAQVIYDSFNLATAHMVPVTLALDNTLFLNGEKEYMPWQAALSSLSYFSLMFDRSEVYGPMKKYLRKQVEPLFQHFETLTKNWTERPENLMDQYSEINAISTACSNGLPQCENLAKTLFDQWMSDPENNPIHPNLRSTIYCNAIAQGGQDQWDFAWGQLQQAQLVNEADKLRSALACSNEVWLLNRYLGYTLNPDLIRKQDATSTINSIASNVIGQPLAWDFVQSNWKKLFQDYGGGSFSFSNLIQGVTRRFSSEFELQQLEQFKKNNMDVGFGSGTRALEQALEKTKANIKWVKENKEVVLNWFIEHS
Histone deacetylase 9, sequence (Q9UKV0 whole entry, the tested form may be a part): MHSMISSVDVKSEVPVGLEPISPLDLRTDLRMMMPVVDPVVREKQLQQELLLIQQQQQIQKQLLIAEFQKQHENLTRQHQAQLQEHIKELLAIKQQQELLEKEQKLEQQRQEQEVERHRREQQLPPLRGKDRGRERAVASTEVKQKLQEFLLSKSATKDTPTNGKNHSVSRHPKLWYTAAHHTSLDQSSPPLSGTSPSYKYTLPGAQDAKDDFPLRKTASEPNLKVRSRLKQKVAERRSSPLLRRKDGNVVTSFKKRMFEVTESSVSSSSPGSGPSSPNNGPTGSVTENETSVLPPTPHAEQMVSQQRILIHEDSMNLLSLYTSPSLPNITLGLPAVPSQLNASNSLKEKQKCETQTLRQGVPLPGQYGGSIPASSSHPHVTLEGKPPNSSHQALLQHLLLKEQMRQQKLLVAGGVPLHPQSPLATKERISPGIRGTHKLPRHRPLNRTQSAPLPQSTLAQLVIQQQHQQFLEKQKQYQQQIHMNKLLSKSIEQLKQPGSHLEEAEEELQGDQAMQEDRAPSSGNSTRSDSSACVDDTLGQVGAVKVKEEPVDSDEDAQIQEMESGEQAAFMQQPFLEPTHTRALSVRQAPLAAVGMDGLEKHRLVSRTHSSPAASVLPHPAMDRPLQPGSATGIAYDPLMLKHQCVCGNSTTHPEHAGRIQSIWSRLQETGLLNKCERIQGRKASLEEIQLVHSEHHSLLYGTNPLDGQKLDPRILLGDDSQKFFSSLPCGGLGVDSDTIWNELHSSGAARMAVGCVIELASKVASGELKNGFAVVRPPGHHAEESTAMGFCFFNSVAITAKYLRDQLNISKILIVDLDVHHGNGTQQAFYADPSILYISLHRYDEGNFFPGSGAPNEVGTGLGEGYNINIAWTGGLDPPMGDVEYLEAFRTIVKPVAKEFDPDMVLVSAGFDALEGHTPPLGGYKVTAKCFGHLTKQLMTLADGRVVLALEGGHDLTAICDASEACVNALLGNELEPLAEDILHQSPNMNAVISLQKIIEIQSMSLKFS

As to `CCCNNC(=O)/C=C/c1ccc(CNCCc2c(C)[nH]c3ccccc23)cc1.O=C(O)C(F)(F)F`, the inhibition entry (in [1]; with MV4-11 [7]; in [8]) was “inactive” in each case. For the same compound, the CC50 in the data set on OVCAR-5, in the data set on DU-145, with SR, in the data set with PC-3, in the data set with SW-620 and in the data set on NCI-H460 was more than 10 µM in each case. For the same compound, in the data set with SNB-19, the CC50 is more than 10 µM. Besides, the IC50 on Histone deacetylase 9 is more than 10 µM. Also, the result with MV4-11 [2], in the data set with U-937, with HL-60 [3] and in the data set on MV4-11 [5] was Active. The result in the data set with RS4-11 and in the data set on HL-60 [4] was inactive. In data set [6], this compound displayed an F of 19.8%.

Values taken from ChEMBL document CHEMBL4342521 (J Med Chem, 2020).
